Measured values of several laboratories.
Lines come from different studies, so protocols differ.
Target: Dual specificity tyrosine-phosphorylation-regulated kinase 1A (DYRK1A, Homo sapiens, UniProt Q13627)
Observed: enzyme activity
Action: inhibitor

SMILES | assay | setting | remaining activity
O=C(O)c1ccc2c3c1cccc3c(=O)n1c3ccccc3nc21 |  | 0.5 µM | 55.5%
O=C(O)c1ccc2c(c1)nc(Nc1ccc(F)c(Cl)c1)c1ccncc12 | radiometric | 1 µM | 0%
O=c1cc(-c2cccc3c2Sc2ccccc2S3)oc(N2CCOCC2)c1 |  | 0.5 µM | 95%
Nc1nc(NC2CCCCC2)sc1C(=O)c1ccccc1 |  | 10 µM | 25%
O=C(O)c1ccc2c(c1)nc(NCCc1ccccc1)c1ncncc12 | radiometric | 1 µM | 19%
CC(C)(C)C(=O)c1sc(NC2CCCCC2)nc1N |  | 10 µM | 88%
Cc1sc(C(=O)NC2COC2)cc1-n1cc(NC(=O)Nc2c(F)cccc2Cl)cn1 |  | 10 µM | 95.5%
COc1cc(Nc2cnc(C#N)c(O[C@H](C)CN(C)C)n2)ncc1-c1cnn(C)c1 | radiometric | 1 µM | 91%
Oc1cccc(-c2nc(N3CCOCC3)c3oc4ncccc4c3n2)c1 |  | 10 µM | 59%
O=C(O)c1ccc2c(c1)nc(Nc1ccc(Cl)cc1)c1ncncc12 | radiometric | 1 µM | 3%
CC(C)(C)c1nc(-c2cccc(NS(=O)(=O)c3c(F)cccc3F)c2F)c(-c2ccnc(N)n2)s1 | radiometric | 1 µM | 90%
O=C(O)c1ccc2c(c1)nc(Nc1ccccc1Cl)c1ncncc12 | radiometric | 1 µM | 11%
COc1cc(Cl)c(C(=O)N[C@@H](CN[C@H]2CC[C@@H](N)CC2)Cc2ccc(C#N)cc2)cc1-c1ccc(CN[C@H](C)c2ccc(C)cc2)o1 |  | 1 µM | 120%
COc1cccc(Nc2nc3cc(C(=O)O)ccc3c3cnccc23)c1 | radiometric | 1 µM | 2%
CCN(CC)CCNC(=O)c1c(C)[nH]c(/C=C2\C(=O)Nc3ccc(Cl)cc32)c1C |  | 0.5 µM | 47.2%
